In article PMC3362663 (Bioorganic & medicinal chemistry letters, 2012):
Blank lines part the entries; values can stand above or below the molecule they belong to.

Key:
Epac2 [1] = molecular target: T1, Epac2 (Mus musculus, UniProt Q9EQZ6); assay: 8-NBD-cAMP competition binding to Epac2, dose-dependent titration
T1 sequence (Q9EQZ6 1-993 isoform Q9EQZ6-3): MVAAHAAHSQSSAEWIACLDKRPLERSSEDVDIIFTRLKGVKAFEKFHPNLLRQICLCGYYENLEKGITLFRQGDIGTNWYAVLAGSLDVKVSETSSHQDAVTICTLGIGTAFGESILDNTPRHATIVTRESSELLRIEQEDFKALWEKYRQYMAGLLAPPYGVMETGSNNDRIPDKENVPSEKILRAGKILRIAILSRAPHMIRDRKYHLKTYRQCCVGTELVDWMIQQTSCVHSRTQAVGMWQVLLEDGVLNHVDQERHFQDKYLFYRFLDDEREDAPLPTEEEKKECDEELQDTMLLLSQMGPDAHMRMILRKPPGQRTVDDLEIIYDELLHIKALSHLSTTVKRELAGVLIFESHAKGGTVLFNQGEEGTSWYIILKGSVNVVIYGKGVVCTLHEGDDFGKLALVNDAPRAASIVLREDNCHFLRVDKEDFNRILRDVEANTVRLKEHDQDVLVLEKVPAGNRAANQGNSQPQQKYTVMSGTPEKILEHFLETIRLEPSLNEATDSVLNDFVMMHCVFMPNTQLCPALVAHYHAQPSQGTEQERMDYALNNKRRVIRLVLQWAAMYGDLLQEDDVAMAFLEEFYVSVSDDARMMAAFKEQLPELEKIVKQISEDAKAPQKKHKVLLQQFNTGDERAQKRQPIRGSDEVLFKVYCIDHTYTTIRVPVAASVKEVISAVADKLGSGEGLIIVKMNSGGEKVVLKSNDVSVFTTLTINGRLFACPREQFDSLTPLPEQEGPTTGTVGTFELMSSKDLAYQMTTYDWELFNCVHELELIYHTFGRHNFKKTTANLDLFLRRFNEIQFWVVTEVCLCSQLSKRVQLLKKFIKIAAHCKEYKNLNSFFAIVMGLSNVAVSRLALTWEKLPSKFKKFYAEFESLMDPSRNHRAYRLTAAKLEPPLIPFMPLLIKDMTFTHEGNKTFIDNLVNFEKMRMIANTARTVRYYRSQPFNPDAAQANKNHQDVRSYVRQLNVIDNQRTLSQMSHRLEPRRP

type I PKA holoenzyme = assay: Counter-screen: type I PKA holoenzyme activity; format: biochemical; conditions: 25 μM compound, 100 μM cAMP
Epac2 [2] = molecular target: T1, Epac2; assay: cAMP-mediated Epac2 GEF activity, purified recombinant full-length protein; format: biochemical; conditions: for Inhibition of Epac2 GEF activity: 25 μM compound in the presence of equal concentration (25 μM) of cAMP
Epac1 = molecular target: T2, Epac1 (Homo sapiens, UniProt O95398); assay: cAMP-mediated Epac1 GEF activity; format: biochemical; conditions: for Inhibition of Epac1 GEF (Rap1-GDP exchange) activity: 25 μM compound in the presence of equal concentration (25 μM) of cAMP
T2 sequence (O95398 1-923): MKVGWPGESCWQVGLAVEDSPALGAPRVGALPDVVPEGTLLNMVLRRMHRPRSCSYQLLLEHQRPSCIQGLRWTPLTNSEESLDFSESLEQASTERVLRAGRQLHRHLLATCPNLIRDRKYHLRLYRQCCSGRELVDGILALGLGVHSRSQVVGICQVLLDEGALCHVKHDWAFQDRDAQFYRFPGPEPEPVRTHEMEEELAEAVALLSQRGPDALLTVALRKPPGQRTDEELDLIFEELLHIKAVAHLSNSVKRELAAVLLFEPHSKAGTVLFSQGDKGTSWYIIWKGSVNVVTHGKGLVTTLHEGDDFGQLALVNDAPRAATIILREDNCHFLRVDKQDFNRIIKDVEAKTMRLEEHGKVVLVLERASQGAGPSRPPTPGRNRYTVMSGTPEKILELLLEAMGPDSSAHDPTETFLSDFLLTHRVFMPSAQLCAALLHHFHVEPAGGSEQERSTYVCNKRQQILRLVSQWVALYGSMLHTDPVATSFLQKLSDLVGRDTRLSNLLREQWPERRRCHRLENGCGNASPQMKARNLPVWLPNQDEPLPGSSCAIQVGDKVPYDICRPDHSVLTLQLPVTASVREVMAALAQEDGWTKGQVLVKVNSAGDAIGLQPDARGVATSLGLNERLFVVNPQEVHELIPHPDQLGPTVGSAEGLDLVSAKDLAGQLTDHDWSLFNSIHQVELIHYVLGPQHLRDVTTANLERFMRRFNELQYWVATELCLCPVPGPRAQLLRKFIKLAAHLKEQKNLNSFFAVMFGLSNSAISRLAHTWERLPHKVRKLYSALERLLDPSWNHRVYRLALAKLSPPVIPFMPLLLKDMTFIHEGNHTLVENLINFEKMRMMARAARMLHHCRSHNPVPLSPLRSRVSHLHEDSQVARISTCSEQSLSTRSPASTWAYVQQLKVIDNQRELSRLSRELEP

type II PKA holoenzyme = assay: Counter-screen: type II PKA holoenzyme activity; format: biochemical; conditions: 25 μM compound, 100 μM cAMP
HEK293/Epac2 cells = assay: Epac2-mediated Akt/PKB phosphorylation; format: cell-based; conditions: 10 μM, 5 min pretreatment before 10 μM 007-AM
Outline: (§1)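 HEK293 cells ectopically expressing Epac1 or Epac2 were pretreated, or not, with 10 μM test compound and then stimulated with 10 μM 007-AM. Cell lysates were analysed by Western blot with anti-phospho-Ser473 and anti-phospho-Thr308 PKB antibodies.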

HEK293/Epac1 cells = assay: Epac1-mediated Akt/PKB phosphorylation; format: cell-based; conditions: 10 μM, 5 min pretreatment before 10 μM 007-AM
Outline: as §1

[3] = 25 μM in the presence of equal molar concentration of cAMP, unpublished data

- IC50 (Epac2 [1]): > 300 µM
- Relative Potency (RA) (Epac2 [1]; RA = IC50, cAMP/IC50, compound): <0.16
Structure (SMILES): N#Cc1c(C2CCCCC2)nc(S)[nH]c1=O [5a]

- Effect on cAMP-induced type I PKA holoenzyme activation (type I PKA holoenzyme): not to alter
- Inhibition of Epac1 GEF (Rap1-GDP exchange) activity (Epac1): more Epac2-specific
- Effect on cAMP-induced type II PKA holoenzyme activation (type II PKA holoenzyme): not to alter
Structure (SMILES): Cc1ccc(C)c(CSc2nc(C3CC3)c(C#N)c(=O)[nH]2)c1 [6g, 4-Cyclopropyl-2-(2,5-dimethylbenzylsulfanyl)-6-oxo-1,6-dihydro-pyrimidine-5-carbonitrile]
- Inhibition of Epac2 GEF activity (Epac2 [2]): inhibit Epac2 GEF activity to basal levels
- Block of Epac2-mediated Akt phosphorylation (HEK293/Epac2 cells): completely blocked
- Block of Epac1-mediated Akt phosphorylation (HEK293/Epac1 cells): completely blocked

- Effect on cAMP-induced type I PKA holoenzyme activation (type I PKA holoenzyme): not to alter
- Effect on cAMP-induced type II PKA holoenzyme activation (type II PKA holoenzyme): not to alter
Structure (SMILES): Cc1ccc(C)c(CSc2nc(C3CCCC3)c(C#N)c(=O)[nH]2)c1 [6h, 4-Cyclopentyl-2-(2,5-dimethyl-benzylsulfanyl)-6-oxo-1,6-dihydro-pyrimidine-5-carbonitrile]
- Inhibition of Epac2 GEF activity (Epac2 [2]): inhibit Epac2 GEF activity to basal levels
- Inhibition of Epac1 GEF (Rap1-GDP exchange) activity (Epac1): inhibit Epac1-mediated Rap1-GDP exchange activity
- Block of Epac2-mediated Akt phosphorylation (HEK293/Epac2 cells): completely blocked
- Block of Epac1-mediated Akt phosphorylation (HEK293/Epac1 cells): completely blocked

- IC50 (Epac2 [1]): > 300 µM
Structure (SMILES): Cc1ccc(C)c(CSc2nc(C3CCNCC3)c(C#N)c(=O)[nH]2)c1 [6k]

- IC50 (Epac2 [1]): > 300 µM
Structure (SMILES): N#Cc1c(C2CCCCC2)nc(Nc2ccccc2)[nH]c1=O [8a]

- IC50 (Epac2 [1]): > 300 µM
Structure (SMILES): N#Cc1c(C2CCCCC2)nc(Nc2ccc(Cl)cc2)[nH]c1=O [8b]

- IC50 (Epac2 [1]): > 300 µM
Structure (SMILES): N#Cc1c(C2CCCCC2)nc(SCC(=O)Nc2ccccc2)[nH]c1=O [11a]

- IC50 (Epac2 [1]): > 300 µM
Structure (SMILES): Cc1cc(C)c(NC(=O)CSc2nc(C3CCCCC3)c(C#N)c(=O)[nH]2)c(C)c1 [11b]

- IC50 (Epac2 [1]): > 300 µM
Structure (SMILES): Cc1ccc(NC(=O)CSc2nc(C3CCCCC3)c(C#N)c(=O)[nH]2)cc1 [11c]

Structure (SMILES): O=S(=O)(NCCNC/C=C/c1ccc(Br)cc1)c1cccc2cnccc12 [H89, reference compound]
- Effect on cAMP-induced type I PKA holoenzyme activation (type I PKA holoenzyme): blocked the type I or II PKA activities completely
- Effect on cAMP-induced type II PKA holoenzyme activation (type II PKA holoenzyme): blocked the type I or II PKA activities completely

- Inhibition of Epac2 activity (Epac2 [2]; [3]): completely inhibiting
- Inhibition of Epac1 activity (Epac1; [3]): completely inhibiting
Structure (SMILES): Cc1ccc(C)c(CSc2nc(C3CCCCC3)c(C#N)c(=O)[nH]2)c1 [compound 1]

- IC50 (Epac2 [1]): > 300 µM
Structure (SMILES): N#Cc1c(C2CCCCC2)nc(SCC(=O)O)[nH]c1=O [compound 10]
